Data as given in PubChem BioAssay AID504382 (The Scripps Research Institute Molecular Screening Center, 2011).
Among all 2,500 compounds or so, about 460 (18%) were called active.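 How the source made its calls: active means mean activation above a cutoff of low control average plus 3 SD from the earlier screen (cut at about 12% in these data); inactive means the rest.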 These entries were drawn from the full list.

Assay: IANBD-channel fluorescence artefacts in buffer – biochemical, artefact control for cardiac RTF calcium sensitizer project, confirmation (AID 504382)
Conditions: IANBD fluorescence interference counterscreen, EC20 Ca2+, at 7.2 µM, hits give high values, scaled: EC20 calcium 0, EC100 calcium 100
How it was run: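 Also added: EC20 calcium, 0.472 mM; dosing: single nominal 7.2 µM compound dose, 0.7% DMSO final; timing: 15 min, 25 °C; detection: fluorescence intensity, excitation 480 nm, emission 540 nm; replicates: each compound tested in triplicate wells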

SMILES	fluorescence artifact activation
Fc1ccc(CN2CC[C@H]3C=CCc4cccc(c43)C2)cc1	52.5% (active)
COCCn1c(-c2ccc(C)cc2)nc2oc3cc(OC)ccc3c(=O)c2c1=O	0.27% (inactive)
O=C(Nc1nc(-c2nc3ccccc3s2)cs1)C1COc2ccccc2O1 (centres undefined)	11.1% (inactive)
COC(=O)[C@@H]1C[C@@]2(O)[C@H](O)[C@H](O)[C@H](O)C[C@H]2N1C/C=C/c1ccccc1	2.09% (inactive)
COc1ccccc1C(=O)Nc1nnn(C)n1	-0.09% (inactive)
COc1cc2c(cc1OC)CN(Cc1cc(=O)oc3cc(C)c(C)cc13)CC2	-0.02% (inactive)
CCSC1=NSC2=NC(=O)/C(=C\c3coc4ccccc4c3=O)C(=N)N12	24.5% (active)
COC(=O)C(=N/Nc1ccccc1C(=O)OC)/C(C)=N/O	6.02% (inactive)
C/C(=C\C=C(C#N)C#N)c1cc(C#N)c(N)o1	3.09% (inactive)
Cc1cc([N+](=O)[O-])nn1CC(=O)Nc1c(C)n(C)n(-c2ccccc2)c1=O	3.39% (inactive)
COCCN1C(=O)N[C@@H](c2cccc(C(F)(F)F)c2)C(C(=O)OC)=C1C	13.5% (active)
CN(C)c1ccc(/C=C/c2nc3ccccc3c(=O)n2-c2ccc(C(=O)O)cc2)cc1	0.13% (inactive)
COC(=O)c1sc(N2C(=O)C(O)=C(C(=O)c3ccc(C)o3)C2c2ccc(F)cc2)nc1C (centres undefined)	7.6% (inactive)
C=CCOc1ccc(CNc2ccc3[nH]c(=O)[nH]c3c2)cc1OCC	5.69% (inactive)
CCN1C(=O)/C(=C/C=C2/SCCN2C)SC1=S	10.2% (inactive)
COCCN=c1scc(-c2cc(OC)c(OC)c(OC)c2)n1/N=C/c1c(C)[nH]c2ccccc12	21.1% (active)
O=C(O)CN1C(=O)/C(=C/c2ccc(SCc3ccccc3)o2)SC1=S	11.5% (inactive)
O=C(O)c1cccc([N+](=O)[O-])c1C(=O)Nc1cccc2ccccc12	1.51% (inactive)
Cc1ccc(S(=O)(=O)N2CCOCC2)cc1C(=O)N1C(=O)c2cccc(N)c2C1=O	0.13% (inactive)
CCOc1ccc2noc3c2c1C(=O)c1ccccc1-3	0.02% (inactive)

SMILES	fluorescence artifact activation
CSc1nc(C)nc(N/C=C(\C#N)S(=O)(=O)c2ccccc2Cl)n1	0.27% (inactive)
CSCC(O)Cn1ncc2ccccc2c1=O (centres undefined)	-0.02% (inactive)
Cc1c(O)c2c3c(cccc3c1O)C(=O)N(c1ccccc1)C2=O	6.04% (inactive)
CCCCCn1nc(-c2ccccc2)c2nc3ccccc3nc21	20.1% (active)
Cc1ccc(C2NC(=O)c3c(sc4c3CCN(C)C4)N2)o1 (centres undefined)	0.12% (inactive)
N#C/C(=C\c1ccc(N2CCCCC2)o1)C(N)=O	2.99% (inactive)
O=c1cc2oc3cc(O)c(O)cc3c(-c3ccccc3O)c-2cc1O	0.4% (inactive)
N#C/C(=C\c1ccc(N2CCOCC2)o1)C(=O)NC1CCCCC1	10.5% (inactive)
C=CCn1c(C)c(/C=C/c2cc[n+](C)cc2)c2ccccc21	8.02% (inactive)
O=C(O)c1ncc(-c2ccccc2)cn1	43.6% (active)
Nc1ccc(-c2c3ccc(=O)cc-3oc3cc(O)ccc23)cc1C(=O)O	-0.02% (inactive)
Cn1c(=O)c2c(nc(NCCNC(=O)c3ccco3)n2Cc2ccccc2Cl)n(C)c1=O	0.11% (inactive)
CCN1CC=C2C(C#N)=C(N)C(C#N)(C#N)[C@H](c3ccoc3)[C@H]2C1	0.03% (inactive)
COc1[nH]c(/N=C/c2ccccc2)c(C#N)c1C#N	0.1% (inactive)
N#CC1=C(N)OC2=C(CC/C2=C\c2ccccc2)C1c1ccccc1 (centres undefined)	1.94% (inactive)
Cc1cc(NC(=O)/C(C#N)=C/c2ccc(-c3ccc(SC(F)F)cc3)o2)n(-c2ccccc2)n1	291% (active)
CCC1OC23CCCCC2C(C#N)(C(=N)O3)C1(C#N)C#N (centres undefined)	0.21% (inactive)
COc1ccc(CCNC(=O)C2CC(c3c(Cl)cccc3Cl)=NO2)cc1 (centres undefined)	-0.04% (inactive)
Nc1c(C(=O)Nc2ccccc2F)sc2nc(Cc3ccccc3)cc(C(F)(F)F)c12	0.07% (inactive)
CCOC(=O)c1ccc(NC(=O)c2cc3c(C)nn(-c4ccccc4Cl)c3s2)s1	1.59% (inactive)

SMILES	fluorescence artifact activation
COc1cccc(/C=N/Nc2nnc3c(n2)[nH]c2ccccc23)c1OC	0.23% (inactive)
CCN1C(=S)N[C@@H](CCc2ccccc2)[C@H](C(=O)OC)[C@H]1C	20.1% (active)
CN(C)c1ccc(/C=C(/C(=O)c2ccc(Cl)cc2Cl)n2cncn2)cc1	-0.05% (inactive)
COc1ccc(C)cc1NC(=O)C12CCC(C)(C(=O)O1)C2(C)C (centres undefined)	6.57% (inactive)
CN(Cc1ccccc1)C(=O)c1[nH]cnc1C(=O)NCc1ccccc1	12.7% (active)
CCNC(=S)N/N=C/c1sc(N2CCCCC2)nc1-c1cccs1	0.09% (inactive)
Cc1nc([N+](=O)[O-])c(Sc2nc3ccccc3n2C)n1Cc1ccccc1	17.2% (active)
Nc1ccc2c3c(cccc13)CC2	0.07% (inactive)
CCOC(=O)CN1C(=O)S/C(=C/C=C/c2ccc(N(C)C)cc2)C1=O	-0.03% (inactive)
O=C(CSc1nc2ccccc2s1)NNC(=S)Nc1ccccc1	193% (active)
Cc1ccc(/C=C/C(=O)N2CCN(S(=O)(=O)c3ccc(C)c(C)c3)CC2)o1	2.09% (inactive)
COc1ccc(C2c3ccc(O)cc3Oc3ncn(Cc4ccco4)c(=N)c32)cc1 (centres undefined)	0.14% (inactive)
O=C(/C=C/c1cn(CC(O)CN2CCCCCC2)c2ccccc12)c1cccs1 (centres undefined)	5.69% (inactive)
O=C(NCc1ccccc1)c1ccc(N2CCC3(CC2)CC(c2ccccc2)=NO3)c([N+](=O)[O-])c1	-0.07% (inactive)
CC(C)CN1CCC(C(=O)N2CCN(c3ccccc3F)CC2)CC1	-0.02% (inactive)
CC(C)(C)NC(=O)[C@@H]1CN(Cc2cccnc2)CCN1C[C@@H](O)C[C@@H](Cc1ccccc1)C(=O)N[C@H]1c2ccccc2C[C@H]1O	54.1% (active)
Cn1ncc(N=Cc2c(O)ccc3ccccc23)c1C(=O)Nc1cccc(Cl)c1	0.09% (inactive)
COc1ccc(-c2cc(C(F)(F)F)c3c(N)c(C(=O)NCCSC)sc3n2)cc1	0.08% (inactive)
COc1cc(N2CCCC2)c(OC)cc1/C=C(/C#N)c1ccc(Br)cc1	0.93% (inactive)
